# Only some compounds are listed: those with a hit (about 3.1% of all), similar ones and a draw of the others.
# UHRF1 binding: blocks human UHRF1 binding to methylated DNA; AID 687016; UHRF1 binding to methylated oligo, TR-FRET; 370,000 tested, 0.75% active; inhibition, % at 4.4 µM; in the data active = inhibition above about 21%;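 also: UHRF1 SRA domain binding a hemimethylated CpG hairpin DNA probe; 0% = median of test compound wells and 100% = reference inhibitor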
# rCAG binder-1: r(CAG) repeat RNA binding. AID 651821. 370,000 tested, 1.3% active. inhibition, % at 3 µM. TO-PRO-1 dye displacement fluorescence;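 active = inhibition above the plate cutoff, the mean of all test compounds on that plate plus 3 SD, cut at about 35% in these data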;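 also: 0% = DMSO alone and 100% = 100 µM mitoxantrone as full dye displacement; higher means more dye released from RNA so lower well fluorescence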
# MBD2 inh: MBD2-methylated oligo binding inhibition; Q9UBB5; TR-FRET, MBD2 binding to methylated oligonucleotide; inhibition, % at 4.4 µM; 370,000 tested, 0.31% active; AID 686964; in the data active = inhibition above about 13%
# LEDGF integ inh: blocks HIV-1 LEDGF/p75-dependent DNA integration. inhibition, % at 3.7 µM. TR-FRET IN-LEDGF/p75 DNA integration, Eu/Cy5. 370,000 tested, 0.64% active;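 active = inhibition above the screen-wide mean plus 3 SD, cut at about 13% in these data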;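 also: signal is the Cy5 over europium emission ratio at 671 and 618 nm; 0% = plate median of compound wells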
# ATG4B inh: inhibitors of human ATG4B cysteine protease; Q9Y4P1; 340,000 tested, 0.51% active; ATG4B cleavage of LC3-PLA2, NBD-HPC fluorescence, 1 h; inhibition, % at 8.33 µM; in the data active = inhibition above about 40%
# CSN deneddyl inh: inhibitors of human CSN-mediated cullin deneddylation. Purified CSN, SCF-Nedd8-OG deneddylation, fluorescence polarization. inhibition, % at 12.5 µM. 360,000 tested, 0.38% active;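 active = pattern-corrected inhibition above about 35%, with an unprinted fluorescence ratio check between 0.5 and 1.5, limit read from the data, passing the limit was not always enough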;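 also: 0% = enzyme with substrate and 100% = substrate without enzyme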
#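 Assay system: HEK293T-derived human Csn5 enzyme; quantity: 0.24 nM enzyme; medium: Tris/NaCl/DTT buffer, pH 7.5; also added: substrate SCFSkp2-Nedd8OG, 10 nM; doses: 12.5 µM compound; schedule: 90 min reaction at room temperature; signal: FP; read-out: % inhibition of substrate cleavage by Csn5; benchmarks: substrate-only high control, full reaction low control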
# rCAG binder conf: r(CAG) RNA repeat binding, confirmation | shares compounds with rCAG binder-1 | TO-PRO-1 dye displacement fluorescence | inhibition, % at 3 µM | 4,300 tested, 70% active | AID 652065;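 active = inhibition above a per-plate cutoff, the mean inhibition of sample wells plus 3 SD, cut at about 35% in these data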;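 also: loss of TO-PRO-1 fluorescence as compound displaces dye from 1x1 AA loop RNA; 0% = DMSO only wells and 100% = 100 µM mitoxantrone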
# dCAG dye counter: counter-screen for rCAG RNA binders: DNA CAG dye complex inhibitors. 4,300 tested, 94% active. d(CAG) DNA oligo TO-PRO-1 dye displacement, fluorescence. AID 652068. shares compounds with rCAG binder-1. inhibition, % at 3 µM;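 active = inhibition above its plate's cutoff, the mean test-well inhibition plus 3 SD, cut at about 4.8% in these data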;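 also: 0% = DNA dye mix with DMSO and 100% = 100 µM mitoxantrone; hits displace the dye from DNA and so lower well fluorescence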
# dCAG dye DR: DNA CAG dye complex inhibition, dose response counter-screen. shares compounds with rCAG binder-1. DNA CAG/GTC duplex TO-PRO-1 dye displacement fluorescence. IC50, µM. 250 tested, 20% active. AID 686960; in the data active = IC50 below about 10 µM
# dCAG TOPRO ctr: counter-screen for rCAG binders: DNA CAG TO-PRO-1 complex inhibitors, late stage; shares compounds with rCAG binder-1; 30 tested, 80% active; IC50, µM; d(CAG) DNA duplex TO-PRO-1 dye displacement, fluorescence
# rCAG binder-2: binds r(CAG) RNA repeats in late stage dose response. 30 tested, 100% active. r(CAG) RNA TO-PRO-1 dye displacement, fluorescence. IC50, µM. shares compounds with rCAG binder-1
# Active calls of the source: *; i = inactive; · = no result shown. Unless noted, no rule for the calls is given here.
SMILES,UHRF1 binding,rCAG binder-1,MBD2 inh,LEDGF integ inh,ATG4B inh,CSN deneddyl inh,rCAG binder conf,dCAG dye counter,others
O=C(O)c1ccc(COc2ccccc2/C=C2\NC(=O)N(Cc3ccccc3F)C2=O)cc1,-1,42*,-2,1,21,-4,45*,14*,
CC(C)c1ccc(C2c3[nH]c4ccccc4c3C[C@H]3C(=O)N(c4ccccc4C(=O)N4CCC[C@@H]4C(=O)O)C(=O)N23)cc1 (stereo partly specified),0,46*,1,4,-19,0,71*,28*,dCAG dye DR=>30;dCAG TOPRO ctr=>30;rCAG binder-2=1.9*
COc1ccccc1COC(=O)c1cccc(S(=O)(=O)N2CCCC2)c1,-3,-4,-4,3,9,-2,·,·,
O=c1ccc2cc3c([nH]c4ccc(Br)cc43)oc-2c1O,19,100*,1,66*,·,29,92*,68*,
CC(C)(C)OC(=O)N1CCC(Cc2cc(-c3cccc(Br)c3)no2)(C(=O)O)CC1,0,48*,-3,4,0,0,49*,14*,dCAG dye DR=>30
O=C(O)c1cccc2c1C(=O)c1ccc(N3CCCC3)cc1S2(=O)=O,-10,-40,-12,1,-2,16,·,·,
Cc1cc(NC(=O)c2ccc(NS(=O)(=O)c3ccccc3)cc2)no1,0,5,-2,5,·,·,·,·,
O=C(Nc1ccc(Oc2ccccc2)cc1)C1CCCN1S(=O)(=O)c1cccc2cccnc12 (stereo unspecified),-4,4,-6,0,·,·,·,·,
O=C(Nc1ccc(F)cc1)Nc1c(-c2ccc(F)cc2)nc2ncccn12,3,7,3,-4,·,·,·,·,
CCOC(=O)C1CCCN(C(=O)c2cc(C(C)(C)C)nn2C)CC1 (stereo unspecified),1,-2,0,1,·,5,·,·,
CN(c1ccc(OCC(=O)Nc2cc(Cl)ccc2C(=O)O)cc1)S(=O)(=O)c1ccc(F)cc1,5,77*,1,1,-12,-4,74*,34*,dCAG dye DR=6.2*;dCAG TOPRO ctr=2.5*;rCAG binder-2=1.2*
C#CCNC(=O)C[C@H]1C[C@@]2(C(=O)OCC)CCCC3=C2N(CCC3)C1=O,0,2,2,-6,·,·,·,·,
CN(C)S(=O)(=O)c1cccc(C(=O)N/N=C\c2ccccc2)c1,2,0,-1,-3,·,·,·,·,
COc1ccc(/C=C2/SC(=S)N(CCC(=O)O)C2=O)cc1,-9,11,-2,-1,18,1,·,·,
N#Cc1c(N2C(=O)Nc3ccccc3N2O)sc2c1CCCCCC2,7,45*,1,5,31,2,34,11*,
O=C(O)COc1ccccc1/C=C1\SC(=S)N(NC(=O)c2ccccc2O)C1=O,9,61*,-1,6,9,16,42*,10*,
C[C@H](O)[C@@H]1CN2CCc3ccc(-c4ccc5c(c4)OCO5)cc3[C@@H]2C[C@@H]1N(C)C(=O)Nc1ccccc1,0,3,-4,6,·,·,·,·,
CC(=O)Nc1ccc(Nc2nc3ccccc3nc2NS(=O)(=O)c2ccc(Cl)c([N+](=O)[O-])c2)cc1,-2,91*,-1,3,2,-3,93*,76*,
COc1ccc(/C=C2/CN(Cc3ccc(OC)cc3OC)C3=N[C@H](c4ccccc4)CC(=O)N32)cc1,0,6,-3,0,·,·,·,·,
CCc1ccc(-c2cc(C(=O)Nc3ccc(S(=O)(=O)NC(C)=O)cc3)c3ccccc3n2)cc1,0,58*,-5,5,-1,-4,63*,29*,
O=C(COCc1ccccc1)N1CC[C@H]2[C@H](CCCN2Cc2ccccc2)C1,-1,2,2,3,·,·,·,·,
Cc1ccc(Oc2ccc(NS(=O)(=O)c3cccc(C(=O)O)c3)cc2)cc1,17,38*,5,2,1,-2,38*,10*,
Cc1cc(C)cc(NC(=O)CSc2ncc(S(=O)(=O)c3ccccc3)c(=O)[nH]2)c1,3,61*,-1,0,·,·,47*,15*,
C#CCOCCOCCOCCNc1nc(N2CCN(C(=O)CCCCCCCCCCNC(=O)[C@@H](CCSC)n3cc(CCO)nn3)CC2)nc(N2CCN(C(=O)CCCCCCCCCCNC(=O)[C@H](CCSC)n3cc(CCO)nn3)CC2)n1,16,15,11,-1,-28,-4,·,·,
O=C(O)COc1ccc(-c2nnn(CC(=O)O)n2)cc1,0,2,-3,-2,0,3,·,·,
SMILES,UHRF1 binding,rCAG binder-1,MBD2 inh,LEDGF integ inh,ATG4B inh,CSN deneddyl inh,rCAG binder conf,dCAG dye counter,others
CC1(OC(=O)CCc2ccccc2)C(=O)C=C2C=C(c3ccc(C#N)cc3)N(Cc3ccco3)C=C2C1=O (stereo unspecified),14,37*,-2,17*,-6,16,24,16*,
C/C(=N\Nc1ccc(C(=O)O)cc1)c1ccc2c(c1)Nc1ccccc1S2,0,39*,-5,7,28,5,86*,59*,
O=C(OC12CCCN(C1)/C(=C/c1cccnc1)C2)c1ccc(F)cc1 (stereo unspecified),-2,0,-4,-1,·,·,·,·,
CC(C)C(OC(=O)C1=Cc2ccccc2OC1)C(=O)NCC1CCCO1 (stereo unspecified),8,35*,3,9,0,16,48*,17*,
CCN(CC)c1nc2c3c(nc4c(c3c1C#N)CC(=O)N4c1ccc(Cl)cc1)NC(C)=N2,2,60*,3,-2,3,6,52*,23*,
Cc1cc(-n2c(=S)sc3c(=O)n(-c4ccc(F)cc4)c(SCC(=O)O)nc32)ccc1Cl,-1,48*,0,-3,-1,-3,38*,12*,
CCc1ccccc1NC(=S)N(Cc1ccc(C(=O)O)cc1)Cc1ccc(OC)c(OC)c1,-1,9,-5,-1,1,-6,·,·,
CCCOc1cccc(C2C(C(=O)c3ccc(C)o3)=C(O)C(=O)N2c2nc(C)c(C(C)=O)s2)c1 (stereo unspecified),1,36*,4,-9,-7,19,57*,18*,dCAG dye DR=i
COc1ccc(/C=N/NC(=O)c2ccccc2O)cc1Cn1cc([N+](=O)[O-])cn1,0,4,3,-3,-5,-1,·,·,
CCSc1nnc(NC(=O)c2nc(S(=O)(=O)Cc3ccc(F)cc3)ncc2Cl)s1,0,36*,-1,3,0,-2,29,5.8*,
O=C(O)CCN(Cc1ccccc1)S(=O)(=O)c1ccc(Cl)cc1F,7,6,2,5,1,-2,·,·,
CC1(C(=O)NS(=O)(=O)c2ccc(Cl)cc2)CCN1C(=O)Cc1ccccc1Cl (stereo unspecified),0,14,-3,6,·,-1,·,·,
N/C(=N\OC(=O)c1ccc([N+](=O)[O-])cc1Cl)c1ccccn1,7,3,4,8,-4,-1,·,·,

# High-throughput results deposited in PubChem by several laboratories.
